Here are results for 1 compound from ChEMBL document CHEMBL5653624 (Biochem Pharmacol, 2016).

Calls of active or inactive are those of the source. The rule behind the calls is not given here. Where only a bound is given, the exact number is not on record here.

Data set [1] in a line: Cytotoxicity against HBE cells assessed as reduction in cell viability at 2 uM measured after 20 hrs by MTS assay. Type of data set: toxicity, cell-based. The following applies: human. A digest of the protocol: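 MTS viability assay. RAW 264.7 cells seeded at 25,000 cells/cm2; HBE and hASM cells at 70% confluency and serum-starved for 24 h. Exposure for 20 h with LPS/IFNγ stimulation. MTS reagent added for 1 h at 37 °C in the dark, absorbance read at 490 nm. LPS/IFNγ-stimulated cells without inhibitor set at 100%.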
(In general: Formazan colour is commonly taken as a measure of viable cells.)

Data set [2] concerns RAW264.7. The data set can be described thus: Antiinflammatory activity in mouse RAW264.7 cells assessed as effect on LPS/IFNgamma-induced TNFalpha gene expression at 1 uM preincubated for 20 hrs followed by LPS/IFNgamma stimulation and measured after 4 hrs by RT-qPCR analysis. Type of data set: functional, cell-based. The following applies: time 24.0 hrs. In outline: (§1)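 RAW 264.7 macrophages in DMEM/10% FBS received 1 μM RGFP966 for 20 h, with LPS/IFNγ for the last 4 h. Washed with cold DPBS, total RNA isolated, integrity checked by 28S/18S. RT-qPCR by comparative Ct (2−ΔΔCt), fold change versus LPS/IFNγ control. Mean ± SD of 3–5 independent experiments.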
(In qPCR the cycle at which signal appears reflects the starting amount.)

Data set [3] deals with RAW264.7. The data set can be described thus: Antiinflammatory activity in mouse RAW264.7 cells assessed as effect on LPS/IFNgamma-induced iNOS gene expression at 1 uM preincubated for 20 hrs followed by LPS/IFNgamma stimulation and measured after 4 hrs by RT-qPCR analysis. Type of data set: functional, cell-based. The following applies: time 24.0 hrs. In outline:
as §1

Data set [4] has as its system RAW264.7. The data set can be described thus: Antiinflammatory activity in mouse RAW264.7 cells assessed as down regulation of LPS/IFNgamma-induced IL-1beta gene expression at 1 uM preincubated for 20 hrs followed by LPS/IFNgamma stimulation and measured after 4 hrs by RT-qPCR analysis. Type of data set: functional, cell-based. The conditions noted are these: time 24.0 hrs. A digest of the protocol: as §1

For data set [5], the system named is RAW264.7. Kind of data set: Antiinflammatory activity in mouse RAW264.7 cells assessed as down regulation of LPS/IFNgamma-induced IL-6 gene expression at 1 uM preincubated for 20 hrs followed by LPS/IFNgamma stimulation and measured after 4 hrs by RT-qPCR analysis. Type of data set: functional, cell-based. The conditions noted are these: time 24.0 hrs. In outline: as §1

Data set [6] deals with RAW264.7. Kind of data set: Antiinflammatory activity in mouse RAW264.7 cells assessed as down regulation of LPS/IFNgamma-induced IL-12b gene expression at 1 uM preincubated for 20 hrs followed by LPS/IFNgamma stimulation and measured after 4 hrs by RT-qPCR analysis. Type of data set: functional, cell-based. The following applies: time 24.0 hrs. A digest of the protocol: as §1

For data set [7], the system named is HBE. The data set can be described thus: Antiinflammatory activity in HBE cells assessed as effect on LPS/IFNgamma-induced IL-1beta gene expression at 2 uM […] by RT-qPCR analysis. Type of data set: functional, cell-based. The conditions noted are these: Homo sapiens. A digest of the protocol:
(§2)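 HBE cells (passage 73–103) or immortalized hASM cells (2–3 donors, passage 27–35), serum-starved. Then 2 μM RGFP966 for 20 h, with LPS/IFNγ for the last 4 h. Total RNA isolated; RT-qPCR by 2−ΔΔCt, fold change versus LPS/IFNγ control. Mean ± SD of 3–5 independent experiments.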

Data set [8] deals with HBE. The data set can be described thus: Antiinflammatory activity in HBE cells assessed as effect on LPS/IFNgamma-induced IL-12b gene expression at 2 uM […] by RT-qPCR analysis. Type of data set: functional, cell-based. The conditions noted are these: Homo sapiens. In outline:
as §2

The test system of a further data set is HASMC. Kind of data set: Antiinflammatory activity in HASMC cells assessed as effect on LPS/IFNgamma-induced IL-6 gene expression at 2 uM […] and measured after 4 hrs by RT-qPCR analysis. The conditions noted are these: Homo sapiens. Type of data set: functional, cell-based. A digest of the protocol: as §2
In data set [9] the test system is Lung. Kind of data set: Antiinflammatory activity in C57bl/6 mouse precision-cut lung slices assessed as down regulation of LPS/IFNgamma-induced IL-12b gene expression at 1 to 10 uM preincubated for 20 hrs followed by LPS/IFNgamma stimulation and measured after 4 hrs by RT-qPCR analysis. Type of data set: functional, tissue-based. The conditions noted are these: dose 1-10 µM, time 24.0 hrs. In outline:
(§3)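 PCLS, 250 μm thick, cut from agarose-filled lungs of male C57bl/6 mice (24–28 g, 8–10 weeks). Three slices per well at 37 °C, 5% CO2. Slices received RGFP966 at 1 and 10 μM final for 20 h, with 10 ng/ml LPS and 10 ng/ml IFNγ stimulation. RNA isolated; RT-qPCR fold change versus LPS/IFNγ control by 2−ΔΔCt. Mean ± SD, n = 3–5.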

Data set [10] relates to Lung. Kind of data set: Antiinflammatory activity in C57bl/6 mouse precision-cut lung slices assessed as upregulation of LPS/IFNgamma-induced IL-1beta gene expression at 1 to 10 uM preincubated for 20 hrs followed by LPS/IFNgamma stimulation and measured after 4 hrs by RT-qPCR analysis relative to control. Type of data set: functional. The conditions noted are these: dose 1-10 µM; time 24 hrs. A digest of the protocol:
as §3

The target in data set [11] is T1, Histone deacetylase 3 (Mus musculus) (UniProt O88895).
T1 sequence (whole entry): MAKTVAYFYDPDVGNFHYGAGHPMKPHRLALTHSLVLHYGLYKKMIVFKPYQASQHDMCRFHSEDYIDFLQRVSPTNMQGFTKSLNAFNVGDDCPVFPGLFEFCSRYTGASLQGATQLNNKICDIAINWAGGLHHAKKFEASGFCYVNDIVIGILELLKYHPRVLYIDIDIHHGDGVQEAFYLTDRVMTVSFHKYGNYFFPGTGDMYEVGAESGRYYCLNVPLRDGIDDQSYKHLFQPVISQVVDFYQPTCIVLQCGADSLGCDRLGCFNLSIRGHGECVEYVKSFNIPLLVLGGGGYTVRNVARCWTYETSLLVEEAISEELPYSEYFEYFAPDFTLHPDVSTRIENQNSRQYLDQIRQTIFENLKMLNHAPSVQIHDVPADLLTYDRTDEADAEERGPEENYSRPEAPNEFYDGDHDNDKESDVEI
Kind of data set: Inhibition of HDAC3 in mouse RAW264.7 cells assessed as effect on LPS/IFNgamma-induced IkappaBalpha activation preincubated for 20 hrs followed by LPS/IFNgamma stimulation and measured after 1 hr by Western blot analysis. Type of data set: cell-based. On the technique in general: Immunoblotting shows a protein as a band on a membrane.

The subject of data set [12] is RAW264.7. Kind of data set: Antiinflammatory activity in LPS/IFNgamma-stimulated mouse RAW264.7 cells assessed as effect on NF-kappaB p65 expression preincubated for 20 hrs followed by LPS/IFNgamma stimulation and measured after 4 hrs by Western blot analysis. The conditions noted are these: time 24.0 hrs. Type of data set: functional, cell-based.
Data set [13] concerns Lung. Kind of data set: Antiinflammatory activity in C57bl/6 mouse precision-cut lung slices assessed as effect on LPS/IFNgamma-induced HDAC1 gene expression at 1 to 10 uM preincubated for 20 hrs followed by LPS/IFNgamma stimulation and measured after 4 hrs by RT-qPCR analysis. Type of data set: functional, tissue-based. The following applies: dose 1-10 µM, time 24.0 hrs.

For data set [14], the system named is Lung. The data set can be described thus: Antiinflammatory activity in C57bl/6 mouse precision-cut lung slices assessed as effect on LPS/IFNgamma-induced HDAC1 expression at 1 to 10 uM preincubated for 20 hrs followed by LPS/IFNgamma stimulation and measured after 4 hrs by Western blot analysis. Type of data set: functional, tissue-based. The following applies: dose 1-10 µM, time 24.0 hrs.

In data set [15] the target is T1, Histone deacetylase 3 (Mus musculus). Kind of data set: Effect on HDAC3 nuclear localization in LPS/IFNgamma-stimulated mouse RAW264.7 cells preincubated for 20 hrs followed by LPS/IFNgamma stimulation and measured after 1 hr by Western blot analysis. Type of data set: cell-based. A digest of the protocol: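 RAW 264.7 cells treated for 20 h, then 1 h LPS/IFNγ, and fractionated into nuclear and cytosolic parts. Fractions immunoblotted, with PARP-1 and β-actin as internal controls. Densitometry with vehicle control set at 100%. Mean ± SD of 3–4 independent experiments.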

`Nc1cc(F)ccc1NC(=O)/C=C/c1cnn(C/C=C/c2ccccc2)c1`: in [1], the Activity result is reported as “Non-Toxic”. Besides, the result in the data set with RAW264.7 [2], in the data set with RAW264.7 [3], with HBE [7], in the data set on HBE [8], with HASMC and in the data set with RAW264.7 [12] was inactive. Also, the result (in the data set on Lung [13]; with Lung [14]; in data set [15]) was inactive. Also, the outcome with RAW264.7 [4], in the data set on RAW264.7 [5], in the data set on RAW264.7 [6] and in the data set with Lung [9] was Active. Besides, the “fold change (FC)” value in the data set on Lung [10] is recorded as above 2. The inhibition entry in data set [11] was “inactive”.
